Measurements as given in PMC5599134 (Structure (London, England : 1993), 2017).
Where a chain is given by its changes, count along the chain named. Names and notes keep the numbering of the source. Ends that are not written are not given here.

Key:
[1] = test system: Snap25b-WT; assay: Co2+ affinity pull-down of GFP-Snap25b-WT by DHHC17 mutants in HEK-293T cells; format: cell-based, human; details: 24 h co-transfection, Co2+ (Talon) pull down, gel-densitometry
[2] = test system: Snap25b; format: cell-based, human; details: HEK-293T, 100 μM 17-ODYA, 4 h, 37°C; Rhodamine-azide click; n=3
Method in brief: (§1)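 HEK-293T cells (DMEM, 10% FBS, 37°C, 5% CO2) co-transfected with 2 μg GFP-DHHC17 (wild type or mutants) and 0.5 μg EGFP-Snap25b, cysteine-less C4A or empty vector, using PEI-max. At 24 h, cells given serum-free DMEM with 100 μM 17-ODYA for 4 h at 37°C, then lysed in dodecylmaltoside buffer. Click reaction with rhodamine azide/CuSO4/TCEP/TBTA for 1 h at room temperature. In-gel rhodamine fluorescence; anti-GFP and anti-Snap25b blots; bands quantitated.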

[3] = biological target: T1, ANK17 domain of DHHC17 (Homo sapiens, UniProt Q8IUH5); assay: ITC titration of ANK17-WT with Snap25b species; format: binding; details: for effect of alanine mutation in Snap25b on binding to ANK17 (in words): ITC, ANK17-WT titrated into Snap25b mutants, 25°C, 1X PBS 1 mM DTT
T1 sequence (Q8IUH5 50-288): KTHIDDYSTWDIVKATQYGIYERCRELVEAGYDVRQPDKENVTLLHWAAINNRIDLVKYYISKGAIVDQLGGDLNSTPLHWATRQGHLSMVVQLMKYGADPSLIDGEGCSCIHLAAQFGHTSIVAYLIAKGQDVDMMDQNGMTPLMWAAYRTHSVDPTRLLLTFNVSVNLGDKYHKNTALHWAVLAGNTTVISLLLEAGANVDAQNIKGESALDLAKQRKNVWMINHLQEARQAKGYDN

[4] = biological target: Snap25b (Synaptosomal-associated protein 25), wild type, full length (human) (UniProt P60880); assay: ITC
[5] = test system: DHHC17; assay: Autoacylation of DHHC17 in 17-ODYA metabolic labeling; format: cell-based, human; details: HEK-293T, click chemistry
Method in brief: as §1

[6] = test system: Snap25b-WT; assay: In vitro palmitate transfer from NBD-palmitoyl-CoA to Snap25b; format: biochemical, human; details: both in absence and presence of purified Snap25b-WT
[7] = biological target: Snap25b-C4A (cysteine-less mutant), full length (human) (UniProt P60880); assay: ITC
[8] = biological target: Snap25b_(111–120) peptide (human); assay: ITC
[9] = test system: Snap25b-WT; assay: ITC titration of ANK17 mutants into full-length Snap25b-WT; format: binding, human; details: ANK17 mutants titrated into Snap25b-WT, 25°C, 1X PBS 1 mM DTT
[10] = test system: wild-type Htt; assay: ITC titration of ANK17-W130A into MBP-Htt1–548; format: binding; details: titrated into MBP-Htt1–548, 25°C, 1X PBS 1 mM DTT
[11] = Size exclusion chromatography; format: physicochemical; details: Superdex-200
Method in brief: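 His-tagged protein expressed in E. coli BL21(DE3)-Gold and Ni-NTA purified. Spun at 21000 × g for 20 min at 4°C, then about 200 μL injected onto Superdex-200. Column buffer was 50mM Tris-HCl, 50mM NaCl, 5% glycerol, 1mM DTT for crystallization, or 1X PBS pH 7.4 with 1 mM DTT for ITC. Peak fractions pooled.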

[12] = test system: Snap25b; details: palmitoylated enzyme intermediate; ref Greaves et al., 2017; cited from earlier work

W130A: full length DHHC17 mutant W130A (GFP fusion)
amount of Snap25b pulled down by DHHC17 mutant (in words) [1]: largest decrease in affinity
S-acylation (palmitate transfer) of Snap25b (in words) [2]: severely reduced levels of palmitoylation

mutation to phenylalanine: full length DHHC17 with W130 mutated to phenylalanine
S-acylation (palmitate transfer) of Snap25b (in words) [2]: loss of function of W130A can be recovered

P117A: Snap25b alanine mutant P117A (GFP fusion in pull-down)
effect of alanine mutation in Snap25b on binding to ANK17 (in words) [3]: largest reduction in binding affinity
effect of alanine mutation in Snap25b on binding to ANK17 (in words) ([3]; listed as Snap25b-P117A): showed only marginal heat of binding and we could not obtain any fitting of the integrated heats

ANK17-Y67A (domain or fragment)
fold reduction of affinity against ANK17-WT [4]: 5 fold

DHHC17: full length human DHHC17 palmitoyltransferase (NP_056151)
autoacylation (in words) [5]: did not detect any autoacylation
S-acylation (palmitate transfer) of Snap25b (in words) [2]: readily transfers palmitate to Snap25b
autopalmitoylation with or without Snap25b (in words) [6]: does not appear to get autopalmitoylated to appreciable levels

N100A: full length DHHC17 mutant N100A (GFP fusion)
amount of Snap25b pulled down by DHHC17 mutant (in words) [1]: largest decrease in affinity
S-acylation (palmitate transfer) of Snap25b (in words) [2]: severely reduced levels of palmitoylation

V113A: Snap25b alanine mutant V113A (GFP fusion in pull-down)
effect of alanine mutation in Snap25b on binding to ANK17 (in words) [3]: followed by the V113A and Q116A

ankyrin repeat domain of Human DHHC17 (ANK17), wild type (domain or fragment)
Kd [7]: 3 µM
Kd [8]: 11 µM

GVVASQPARV [Snap25b111–120]
Kd [3]: ~11 µM

B1: DHHC17-C467S: mutation of the cysteine of DHHC domain to serine (protein, UniProt Q8IUH5 1-632, looked up, variant C467S)
Palmitoyltransferase ZDHHC17: MQREEGFNTKMADGPDEYDTEAGCVPLLHPEEIKPQSHYNHGYGEPLGRKTHIDDYSTWDIVKATQYGIYERCRELVEAGYDVRQPDKENVTLLHWAAINNRIDLVKYYISKGAIVDQLGGDLNSTPLHWATRQGHLSMVVQLMKYGADPSLIDGEGCSCIHLAAQFGHTSIVAYLIAKGQDVDMMDQNGMTPLMWAAYRTHSVDPTRLLLTFNVSVNLGDKYHKNTALHWAVLAGNTTVISLLLEAGANVDAQNIKGESALDLAKQRKNVWMINHLQEARQAKGYDNPSFLRKLKADKEFRQKVMLGTPFLVIWLVGFIADLNIDSWLIKGLMYGGVWATVQFLSKSFFDHSMHSALPLGIYLATKFWMYVTWFFWFWNDLNFLFIHLPFLANSVALFYNFGKSWKSDPGIIKATEEQKKKTIVELAETGSLDLSIFCSTCLIRKPVRSKHCGVCNRCIAKFDHHSPWVGNCVGAGNHRYFMGYLFFLLFMICWMIYGCISYWGLHCETTYTKDGFWTYITQIATCSPWMFWMFLNSVFHFMWVAVLLMCQMYQISCLGITTNERMNARRYKHFKVTTTSIESPFNHGCVRNIIDFFEFRCCGLFRPVIVDWTRQYTIEYDQISGSGYQLV
S-acylation (palmitate transfer) of Snap25b (in words) [2]: does not show any appreciable transfer

B2: ANK17-W130A: ANK17 with alanine substitution at position W130 (protein, UniProt Q8IUH5 50-288, looked up, variant W130A)
chain: T1 sequence (Q8IUH5 50-288) with W81A
modifications: ankyrin repeat domain
effect of alanine mutation in ANK17 on binding to full-length Snap25b (in words) [9]: showed only heat of dilution
binding of ANK17 mutant to wild-type Htt (in words) [10]: no discernible signs of binding to wild-type Htt

B3: ANK17: cytoplasmic ankyrin repeat domain of human DHHC17, residues K50 to D288 (protein, UniProt Q8IUH5 50-288, looked up, fragment)
chain: T1 sequence (Q8IUH5 50-288)
modifications: ankyrin repeat domain
size exclusion peak homogeneity (in words) [11]: homogenous and monodisperse peaks

B4: DHHC15: DHHC15 palmitoyl transferase (NM_144969), comparison enzyme (protein, UniProt Q96MV8 1-337, looked up)
Palmitoyltransferase ZDHHC15: MRRGWKMALSGGLRCCRRVLSWVPVLVIVLVVLWSYYAYVFELCLVTVLSPAEKVIYLILYHAIFVFFTWTYWKSIFTLPQQPNQKFHLSYTDKERYENEERPEVQKQMLVDMAKKLPVYTRTGSGAVRFCDRCHLIKPDRCHHCSVCAMCVLKMDHHCPWVNNCIGFSNYKFFLQFLAYSVLYCLYIATTVFSYFIKYWRGELPSVRSKFHVLFLLFVACMFFVSLVILFGYHCWLVSRNKTTLEAFCTPVFTSGPEKNGFNLGFIKNIQQVFGDKKKFWLIPIGSSPGDGHSFPMRSMNESQNPLLANEETWEDNEDDNQDYPEGSSSLAVETET
modifications: 10xHis tag
palmitate transfer to Snap25b (in words) [12]: capable of transferring palmitate to a protein substrate such as Snap25b
